Values belong to the molecule of their own block, whether it stands above or below them.
Legend:
CD25 = assay: Flow cytometry, surface expression of CD25 after Mn2+ activation; format: cell-based, mouse (NOD, BALB/c); details: PBMC and spleen, Mn2+ 30 min
CD11a [1] = assay: Flow cytometry, surface expression of CD11a after Mn2+ activation; format: cell-based, mouse (NOD, BALB/c)
In short: (§1)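 NOD and BALB/c PBMC, isolated over density medium and used without further purification, were stained with or without Mn2+ activation for CD4, CD40, CD18, CD11a and CD11b, with isotype controls (1 to 3 × 10^5 cells per stain). Flow cytometry, lymphocyte gate split into CD4hi (conventional CD4), CD4lo (Th40) and CD4-negative cells. CD11a or CD11b surface expression compared ± Mn2+.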

CD40 = assay: Flow cytometry, surface expression of CD40 after Mn2+ activation; format: cell-based, mouse (NOD, BALB/c)
In short: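 Flow cytometry on unfractionated PBMC from NOD and BALB/c mice ± Mn2+ activation, stained for CD4, CD40, CD18, CD11a and CD11b with isotype controls (1 to 3 × 10^5 cells). CD40 assessed in CD4hi, CD4lo (Th40) and CD4-negative subsets of the lymphocyte gate, read as overall mean fluorescence intensity. Two-tailed t test.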

CD18 [2] = assay: Flow cytometry, surface expression of CD18 after Mn2+ activation; format: cell-based, mouse (NOD, BALB/c)
In short: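 Density-medium-purified PBMC from NOD and BALB/c mice, unactivated or Mn2+-activated, stained for CD4, CD40, CD18, CD11a and CD11b against isotype controls; 1 to 3 × 10^5 cells per stain. Lymphocytes gated as CD4hi, CD4lo (Th40) or CD4-negative, then CD18hi and CD18lo populations scored. One-way ANOVA with Tukey's multiple comparisons test.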

CD154 = assay: Flow cytometry, surface expression of CD154 after Mn2+ activation; format: cell-based, mouse (NOD, BALB/c); details: PBMC and spleen, Mn2+ 30 min
CD69 = assay: Flow cytometry, surface expression of CD69 after Mn2+ activation; format: cell-based, mouse (NOD, BALB/c); details: PBMC and spleen, Mn2+ 30 min
CD11b [3] = assay: Flow cytometry, surface expression of CD11b after Mn2+ activation; format: cell-based, mouse (NOD, BALB/c)
In short: as §1

CD11a [4] = assay: Control immunoprecipitation; format: binding, mouse (NOD); details: NOD cell lysates; OVA-pep IP, control for KGYY15
CD18 [5] = assay: Control immunoprecipitation; format: binding, mouse (NOD); details: NOD cell lysates; OVA-pep IP, control for KGYY15
CD11b [6] = assay: Control immunoprecipitation; format: binding, mouse (NOD); details: NOD cell lysates; OVA-pep IP, control for KGYY15
[7] = molecular target: FITC-conjugated mouse KGYY15 (mouse); assay: flow cytometry on cells
[8] = system: integrin αMβ2 (CD11b/CD18); details: cited from earlier work
integrin αIIbβ3 = details: cited from earlier work
[9] = system: integrin α5β1 (CD49e/CD29); details: cited from earlier work
[10] = PBMC, any cell type, either strain
[11] = spleen cells, two mouse strains
[12] = PBMC conventional CD4 T cells, both strains
[13] = PBMC, BALB/c Th40, NOD Th40 and CD4-negative cells

Molecule: [Mn+2] [Mn^2+, manganese divalent ions]
- surface expression of CD25 (CD25): None of the three molecules was affected
- surface expression of CD11a (CD11a [1]; [10]): no change
- surface expression of CD11a (CD11a [1]; [11]): did not reveal any change
- surface expression of CD40 (CD40; [12]): did not change surface expression of CD40 or CD18
- percentage of cells expressing CD40 on surface (CD40; PBMC, NOD and BALB/c): did not increase the percentage of cells expressing CD40
- intensity of CD40 surface expression (CD40; [13]): significantly elevated
- surface expression of CD40 (CD40; [11]): did not reveal any change
- surface expression of CD18 (CD18 [2]; [12]): did not change surface expression of CD40 or CD18
- CD18hi population (CD18 [2]; [13]): decrease in the CD18^hi population
- CD18lo population (CD18 [2]; [13]): corresponding increase in the CD18^lo population
- surface expression of CD18 (CD18 [2]; [11]): did not reveal any change
- surface expression of CD154 (CD154): None of the three molecules was affected
- surface expression of CD69 (CD69): None of the three molecules was affected
- surface expression of CD11b (CD11b [3]; [10]): no change
- surface expression of CD11b (CD11b [3]; [11]): did not reveal any change

Molecule: OVA-peptide: unrelated peptide, the 17-amino-acid OVA (323–339) peptide, control for KGYY15 (KISQAVHAAHAEINEAG; UniProt P01012 323-339, looked up, fragment)
- immunoprecipitation of CD11a (control) (CD11a [4]): No CD11a, CD11b, or CD18 was immunoprecipitated
- immunoprecipitation of CD18 (control) (CD18 [5]): No CD11a, CD11b, or CD18 was immunoprecipitated
- immunoprecipitation of CD11b (control) (CD11b [6]): No CD11a, CD11b, or CD18 was immunoprecipitated

- percent reduction of KGYY15-FITC staining of NAMALWA cells [7]: 29.4%
Molecule: recombinant CD11a/CD18 (R&D Systems cat# 3868-AV-050) (from UniProt P20701 26-1090; P05107 23-700) (complex)

- percent reduction of KGYY15-FITC staining of NAMALWA cells [7]: 22.7%
Molecule: recombinant CD11b/CD18 (R&D Systems cat# 4047-AM-050) (from UniProt P11215 17-1104; P05107 23-700) (complex)

B1: CD154: natural CD40-ligand, whole protein (protein, UniProt P27548 112-260, looked up)
CD40 ligand, soluble form: MQRGDEDPQIAAHVVSEANSNAASVLQWAKKGYYTMKSNLVMLENGKQLTVKREGLYYVYTQVTFCSNREPSSQRPFIVGLWLKPSSGSERILLKAANTHSSSQLCEQQSVHLGGVFELQAGASVFVNVTEASQVIHRVGFSSFGLLKL
- binding to integrin [8]: binds
- binding to integrin (integrin αIIbβ3): binds
- binding to integrin [9]: binds

— article PMC10141526 (The Journal of Biological Chemistry, 2023)
